Experimental findings from ChEMBL document CHEMBL1944511, “Bakuchiol derivatives as novel and potent cytotoxic agents: a report” (Eur J Med Chem, 2012) are described below.

Structures are written as SMILES.

Holding throughout (type): functional
The test system of experiment [1] is IMR-32. In words: Growth inhibition of human IMR32 cells at 50 uM after 48 hrs by sulpharhodamine B assay. Particulars: IMR-32, 48 h, read-out: GI. The method, boiled down: (§1)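 This is the SRB protein-stain assay on adherent cells in RPMI-1640/MEM with 10% FCS. Each compound in DMSO (vehicle <0.2%) was applied at a single fixed concentration for 48 h. Cells were fixed with TCA and stained with SRB, and the dye was solubilised in Tris and read at 570/620 nm. Percent growth inhibition is relative to vehicle-treated controls, reported as mean ± SD of three experiments run in triplicate.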

The subject of experiment [2] is A549. In words: Growth inhibition of human A549 cells at 50 uM after 48 hrs by sulpharhodamine B assay. Particulars: A549, 48 h, read-out: GI. The method, boiled down: as §1
Experiment [3] deals with MCF7. In words: Growth inhibition of human MCF7 cells at 30 uM after 48 hrs by sulpharhodamine B assay. Particulars: MCF7, 48 h, read-out: GI. The method, boiled down:
as §1

For experiment [4], the system named is HeLa. Put plainly: Growth inhibition of human HeLa cells at 30 uM after 48 hrs by sulpharhodamine B assay. The settings on record: read-out: GI. The method, boiled down: as §1
The subject of experiment [5] is PC-3. Put plainly: Growth inhibition of human PC3 cells at 30 uM after 48 hrs by sulpharhodamine B assay. Particulars: PC-3, 48 h, read-out: GI. The method, boiled down:
(§2)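 Cells grown in RPMI-1640/MEM with 10% FCS, penicillin/streptomycin, 37 °C, 5% CO2. Seeded in 96-well plates, allowed to adhere overnight, then exposed 48 h to analogs in DMSO (vehicle <0.2% in controls). TCA-fixed, stained with 0.4% SRB in 1% acetic acid, dye solubilized in 10 mM Tris base, OD 570 nm (ref 620 nm). Mean ± SD of three experiments run in triplicate.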

Experiment [6] deals with IMR-32. Put plainly: Growth inhibition of human IMR32 cells at 30 uM after 48 hrs by sulpharhodamine B assay. Particulars: IMR-32, 48 h, read-out: GI. The method, boiled down: as §1
Experiment [7] relates to OVCAR-5. Put plainly: Growth inhibition of human OVCAR5 cells at 30 uM after 48 hrs by sulpharhodamine B assay. The settings on record: OVCAR-5, 48 h, read-out: GI. The method, boiled down:
as §1

Experiment [8] relates to HEp-2. Put plainly: Growth inhibition of human Hep2 cells at 50 uM after 48 hrs by sulpharhodamine B assay. The settings on record: HEp-2, 48 h, read-out: GI. The method, boiled down:
as §1

The subject of experiment [9] is MCF7. Put plainly: Growth inhibition of human MCF7 cells at 50 uM after 48 hrs by sulpharhodamine B assay. The settings on record: MCF7, 48 h, read-out: GI. The method, boiled down: as §1
Experiment [10] deals with OVCAR-5. In words: Growth inhibition of human OVCAR5 cells at 50 uM after 48 hrs by sulpharhodamine B assay. Particulars: OVCAR-5, 48 h, read-out: GI. The method, boiled down: as §1
Experiment [11] has as its system THP-1. Put plainly: Growth inhibition of human THP1 cells at 50 uM after 48 hrs by sulpharhodamine B assay. Particulars: THP-1, 48 h, read-out: GI. The method, boiled down: as §2
For experiment [12], the system named is PC-3. In words: Growth inhibition of human PC3 cells at 50 uM after 48 hrs by sulpharhodamine B assay. The settings on record: PC-3, 48 h, read-out: GI. The method, boiled down:
as §2

For experiment [13], the system named is HEp-2. Put plainly: Growth inhibition of human Hep2 cells at 30 uM after 48 hrs by sulpharhodamine B assay. Particulars: HEp-2, 48 h, read-out: GI. The method, boiled down:
as §1

Experiment [14] has as its system HeLa. Put plainly: Growth inhibition of human HeLa cells at 50 uM after 48 hrs by sulpharhodamine B assay. The settings on record: read-out: GI. The method, boiled down:
as §1

Experiment [15] concerns A549. In words: Growth inhibition of human A549 cells at 30 uM after 48 hrs by sulpharhodamine B assay. Particulars: A549, 48 h, read-out: GI. The method, boiled down: as §1
The test system of experiment [16] is THP-1. In words: Growth inhibition of human THP1 cells at 30 uM after 48 hrs by sulpharhodamine B assay. Particulars: THP-1, 48 h, read-out: GI. The method, boiled down:
as §2

The subject of another experiment is HL-60. Put plainly: Induction of apoptosis in human HL60 cells assessed as loss of mitochondrial membrane potential at 5 uM after 24 hrs by rodamine-123 staining-based flow cytometric analysis (reference value: 6%).

As to `C=C[C@@](C)(/C=C/c1ccc(OC(=O)CCCCCCCCC)cc1)CCC=C(C)C`, the inhibition of growth at 50 µM with IMR-32 [1] came to 52%; in the experiment on A549 [2], 48%; in the experiment on HEp-2 [8] it was 30%; in the experiment on MCF7 [9], 10%; in the experiment with OVCAR-5 [10], 42%; in the experiment on THP-1 [11], 52%. In addition, the inhibition of growth at 50 µM in the experiment on PC-3 [12] and in the experiment on HeLa [14] was 50% each time. Also, the inhibition of growth at 30 µM with MCF7 [3] was 12%; in the experiment with HeLa [4], 24%; in the experiment with PC-3 [5], 27%; with IMR-32 [6], 22%; with OVCAR-5 [7], 29%; in the experiment with HEp-2 [13] it was 16%. Also, the inhibition of growth at 30 µM in the experiment on A549 [15] was 33%; with THP-1 [16], 39%.
`CC(C)=CCC[C@@](C)(/C=C/c1ccc(N)cc1)/C=C/c1ccc(O)cc1`: the inhibition of growth at 50 µM in the experiment on IMR-32 [1] was determined as 28%; in the experiment on A549 [2] it was 57%; in the experiment on HEp-2 [8], 46%; with MCF7 [9], 48%; with OVCAR-5 [10] it was 16%; in the experiment with THP-1 [11], 51%. Besides, the figures for the inhibition of growth at 50 µM in the experiment with PC-3 [12] and in the experiment on HeLa [14] were 59% and 27%, respectively. In addition, the inhibition of growth at 30 µM amounted to 28% in the experiment with MCF7 [3]; 5% in the experiment on HeLa [4]; 15% in the experiment on PC-3 [5]; 14% in the experiment on IMR-32 [6]; 8% in the experiment with OVCAR-5 [7]; 32% with HEp-2 [13]. For the same compound, the inhibition of growth at 30 µM stood at 33% with A549 [15] and 32% in the experiment with THP-1 [16].
For the compound `CC[C@@]1(O)C(=O)OCc2c1cc1n(c2=O)Cc2cc3ccccc3nc2-1` [CAMPTOTHECIN], the Activity with HL-60 turned out to be 55.5%.
For `C=C[C@@](C)(/C=C/c1ccc(OC)cc1)CCC=C(C)C`, the inhibition of growth at 50 µM in the experiment with IMR-32 [1] is 30%; with A549 [2], 12%; in the experiment on HEp-2 [8], 40%; in the experiment with MCF7 [9], 18%; with OVCAR-5 [10], 37%; in the experiment on THP-1 [11], 45%. In addition, the inhibition of growth at 50 µM in the experiment with PC-3 [12] is 44%; in the experiment on HeLa [14], 43%. In addition, the inhibition of growth at 30 µM amounted to 37% in the experiment with MCF7 [3]; 28% with HeLa [4]; 31% with PC-3 [5]; 23% with IMR-32 [6]; 29% in the experiment on OVCAR-5 [7]; 22% in the experiment on HEp-2 [13]. For the same compound, the inhibition of growth at 30 µM with A549 [15] was 34%; in the experiment with THP-1 [16], 29%.
In the case of `COc1ccc(/C=C/[C@@](C)(/C=C/c2ccc(O)cc2)CCC=C(C)C)cc1`, the inhibition of growth at 50 µM in the experiment on IMR-32 [1] is 6%; in the experiment on A549 [2], 40%; in the experiment on MCF7 [9], 55%; with OVCAR-5 [10], 20%; in the experiment on THP-1 [11], 52%; in the experiment with PC-3 [12] it was 50%. Moreover, the inhibition of growth at 50 µM with HeLa [14] came to 20%.
